Reference: ChEMBL document CHEMBL1142894, “Preparation of 5-aryl-3-alkylthio-l,2,4-triazoles and corresponding sulfones with antiinflammatory-analgesic activity” (Bioorg Med Chem, 2007)
Activity calls are given as the source filed them. The calls are words filed in the database; no cut-off is given here.

How the values were obtained:
[1] = test system: Mus musculus; assay: Gastric-ulcerogenic effect in Swiss albino mouse assessed as lesions at 50 mg/kg, po; format: functional, organism-based; parameters: dose 50 mg/kg
Procedure, shortened: (§1)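 Mice killed under deep ether anesthesia 3 h after the writhing test; the oral dose in 0.5% CMC was the one used in that test. Stomachs removed, opened along the great curvature and examined under a dissecting microscope for lesions or bleeding. Reported as ratio of ulceration; n = 6.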

[2] = test system: Mus musculus; assay: Antiinflammatory activity against carrageenan-induced paw edema in Swiss albino mouse assessed as swelling thickness at 50 mg/kg, po after 360 mins; format: functional
Procedure, shortened: (§2)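 Oral dosing in 0.5% CMC; vehicle to controls. Then carrageenan (0.5 mg/25 ll, freshly suspended in 154 mM saline) injected into the right hind paw subplantar tissue; saline into the left paw. Right-left footpad thickness difference measured by dial gauge calliper every 90 min over 6 h. Inhibition % is relative to vehicle control. n = 6; mean ± SEM.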

[3] = test system: Mus musculus; assay: Inhibition of p-benzoquinone-induced writhing in Swiss albino mouse at 25 mg/kg, po relative to control; format: functional
Procedure, shortened: (§3)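 Mice, n = 6 per group, dosed orally with a suspension in 0.5% sodium CMC. 60 min later, 0.1 ml/10 g of 2.5% […] p-benzoquinone in distilled water given ip. Abdominal writhes counted per animal for 15 min, starting 5 min after injection. Expressed as % change in mean writhing count versus vehicle controls.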

[4] = test system: Mus musculus; assay: Analgesic activity against p-benzoquinone-induced abdominal constriction in Swiss albino mouse assessed as number of writhings at 200 mg/kg, po; format: functional, Abdomen
Procedure, shortened: (§4)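 Test samples given orally in 0.5% CMC; vehicle to controls. 60 min later, 2.5% (v/v) p-benzoquinone in distilled water, 0.1 ml/10 g, given i.p. Mice housed singly; writhes counted for 15 min starting 5 min after injection. Activity is % change from vehicle controls. n = 6; mean ± SEM.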

[5] = test system: Mus musculus; assay: Gastric-ulcerogenic effect in Swiss albino mouse assessed as lesions at 100 mg/kg, po; format: functional, organism-based; parameters: dose 100 mg/kg; procedure, shortened: as §1
[6] = test system: Mus musculus; assay: Antiinflammatory activity against carrageenan-induced paw edema in Swiss albino mouse assessed as swelling thickness at 25 mg/kg, po after 180 mins; format: functional; procedure, shortened: as §2
[7] = test system: Mus musculus; assay: Inhibition of carrageenan-induced paw edema in Swiss albino mouse at 100 mg/kg, po after 360 mins relative to control; format: functional; conditions: 6 h; procedure, shortened: as §2
[8] = test system: Mus musculus; assay: Analgesic activity against p-benzoquinone-induced abdominal constriction in Swiss albino mouse assessed as number of writhings at 50 mg/kg, po; format: functional, Abdomen; procedure, shortened: as §4
[9] = test system: Mus musculus; assay: Inhibition of carrageenan-induced paw edema in Swiss albino mouse at 25 mg/kg, po after 180 mins relative to control; format: functional; conditions: 3 h; procedure, shortened: as §2
[10] = test system: Mus musculus; assay: Inhibition of carrageenan-induced paw edema in Swiss albino mouse at 25 mg/kg, po after 360 mins relative to control; format: functional; conditions: 6 h; procedure, shortened: as §2
[11] = test system: Mus musculus; assay: Antiinflammatory activity against carrageenan-induced paw edema in Swiss albino mouse assessed as swelling thickness at 200 mg/kg, po after 90 mins; format: functional; procedure, shortened: as §2
[12] = test system: Mus musculus; assay: Analgesic activity against p-benzoquinone-induced abdominal constriction in Swiss albino mouse assessed as number of writhings at 100 mg/kg, po; format: functional, Abdomen; procedure, shortened: as §4
[13] = test system: Mus musculus; assay: Antiinflammatory activity against carrageenan-induced paw edema in Swiss albino mouse assessed as swelling thickness at 50 mg/kg, po after 270 mins; format: functional; procedure, shortened: as §2
[14] = test system: Mus musculus; assay: Antiinflammatory activity against carrageenan-induced paw edema in Swiss albino mouse assessed as swelling thickness at 200 mg/kg, po after 270 mins; format: functional; procedure, shortened: as §2
[15] = test system: Mus musculus; assay: Inhibition of carrageenan-induced paw edema in Swiss albino mouse at 50 mg/kg, po after 360 mins relative to control; format: functional; conditions: 6 h
Procedure, shortened: (§5)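 Mice, n = 6 per group. Test agent given orally as a suspension in 0.5% sodium CMC in distilled water; controls received vehicle only. Afterwards, 0.5 mg/25 ll carrageenan in saline (154 mM NaCl) injected subplantar into the right hind paw, saline into the left. Right-minus-left footpad thickness measured by dial gauge caliper every 90 min for 6 h. Inhibition is relative to vehicle-control group means.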

[16] = test system: Mus musculus; assay: Inhibition of carrageenan-induced paw edema in Swiss albino mouse at 25 mg/kg, po after 90 mins relative to control; format: functional; conditions: 1.5 h; procedure, shortened: as §2
[17] = test system: Mus musculus; assay: Inhibition of p-benzoquinone-induced writhing in Swiss albino mouse at 100 mg/kg, po relative to control; format: functional; procedure, shortened: as §3
[18] = test system: Mus musculus; assay: Inhibition of carrageenan-induced paw edema in Swiss albino mouse at 100 mg/kg, po after 180 mins relative to control; format: functional; conditions: 3 h; procedure, shortened: as §2
[19] = test system: Mus musculus; assay: Inhibition of p-benzoquinone-induced writhing in Swiss albino mouse at 200 mg/kg, po relative to control; format: functional; procedure, shortened: as §3
[20] = test system: Mus musculus; assay: Acute toxicity in Swiss albino mouse assessed as lethal effect at 200 mg/kg/day, po after 72 hrs; format: organism-based; parameters: route oral; conditions: in vivo
Procedure, shortened: (§6)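 Oral single dose suspended in 0.5% carboxymethylcellulose, given after a 24 h fast; food and water returned 1 h after dosing. Vehicle-only controls. Mice observed at 1 h, then once daily for 72 h, for toxic signs and mortality.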

[21] = test system: Mus musculus; assay: Antiinflammatory activity against carrageenan-induced paw edema in Swiss albino mouse assessed as swelling thickness at 25 mg/kg, po after 90 mins; format: functional; procedure, shortened: as §2
[22] = test system: Mus musculus; assay: Antiinflammatory activity against carrageenan-induced paw edema in Swiss albino mouse assessed as swelling thickness at 50 mg/kg, po after 180 mins; format: functional; procedure, shortened: as §2
[23] = test system: Mus musculus; assay: Inhibition of carrageenan-induced paw edema in Swiss albino mouse at 25 mg/kg, po after 270 mins relative to control; format: functional; conditions: 4.5 h; procedure, shortened: as §2
[24] = test system: Mus musculus; assay: Inhibition of carrageenan-induced paw edema in Swiss albino mouse at 50 mg/kg, po after 180 mins relative to control; format: functional; conditions: 3 h; procedure, shortened: as §2
[25] = test system: Mus musculus; assay: Antiinflammatory activity against carrageenan-induced paw edema in Swiss albino mouse assessed as swelling thickness at 50 mg/kg, po after 90 mins; format: functional; procedure, shortened: as §2
[26] = test system: Mus musculus; assay: Acute toxicity in Swiss albino mouse assessed as lethal effect at 50 mg/kg/day, po after 72 hrs; format: organism-based; parameters: route oral; conditions: in vivo; procedure, shortened: as §6
[27] = test system: Mus musculus; assay: Antiinflammatory activity against carrageenan-induced paw edema in Swiss albino mouse assessed as swelling thickness at 25 mg/kg, po after 360 mins; format: functional; procedure, shortened: as §2
[28] = test system: Mus musculus; assay: Acute toxicity in Swiss albino mouse assessed as lethal effect at 25 mg/kg/day, po after 72 hrs; format: organism-based; parameters: route oral; conditions: in vivo; procedure, shortened: as §6
[29] = test system: Mus musculus; assay: Analgesic activity against p-benzoquinone-induced abdominal constriction in Swiss albino mouse assessed as number of writhings at 25 mg/kg, po; format: functional, Abdomen; procedure, shortened: as §4
[30] = test system: Mus musculus; assay: Inhibition of carrageenan-induced paw edema in Swiss albino mouse at 100 mg/kg, po after 270 mins relative to control; format: functional; conditions: 4.5 h; procedure, shortened: as §2
[31] = test system: Mus musculus; assay: Inhibition of carrageenan-induced paw edema in Swiss albino mouse at 50 mg/kg, po after 270 mins relative to control; format: functional; conditions: 4.5 h; procedure, shortened: as §5
[32] = test system: Mus musculus; assay: Antiinflammatory activity against carrageenan-induced paw edema in Swiss albino mouse assessed as swelling thickness at 200 mg/kg, po after 360 mins; format: functional; procedure, shortened: as §2
[33] = test system: Mus musculus; assay: Acute toxicity in Swiss albino mouse assessed as lethal effect at 100 mg/kg/day, po after 72 hrs; format: organism-based; parameters: route oral; conditions: in vivo; procedure, shortened: as §6
[34] = test system: Mus musculus; assay: Antiinflammatory activity against carrageenan-induced paw edema in Swiss albino mouse assessed as swelling thickness at 100 mg/kg, po after 360 mins; format: functional; procedure, shortened: as §2
[35] = test system: Mus musculus; assay: Antiinflammatory activity against carrageenan-induced paw edema in Swiss albino mouse assessed as swelling thickness at 100 mg/kg, po after 270 mins; format: functional; procedure, shortened: as §2
[36] = test system: Mus musculus; assay: Antiinflammatory activity against carrageenan-induced paw edema in Swiss albino mouse assessed as swelling thickness at 100 mg/kg, po after 180 mins; format: functional; procedure, shortened: as §2
[37] = test system: Mus musculus; assay: Antiinflammatory activity against carrageenan-induced paw edema in Swiss albino mouse assessed as swelling thickness at 100 mg/kg, po after 90 mins; format: functional; procedure, shortened: as §2
[38] = test system: Mus musculus; assay: Inhibition of carrageenan-induced paw edema in Swiss albino mouse at 100 mg/kg, po after 90 mins relative to control; format: functional; conditions: 1.5 h; procedure, shortened: as §2
[39] = test system: Mus musculus; assay: Antiinflammatory activity against carrageenan-induced paw edema in Swiss albino mouse assessed as swelling thickness at 200 mg/kg, po after 180 mins; format: functional; procedure, shortened: as §2
[40] = test system: Mus musculus; assay: Inhibition of carrageenan-induced paw edema in Swiss albino mouse at 50 mg/kg, po after 90 mins relative to control; format: functional; conditions: 1.5 h; procedure, shortened: as §5
[41] = test system: Mus musculus; assay: Gastric-ulcerogenic effect in Swiss albino mouse assessed as lesions at 25 mg/kg, po; format: functional, organism-based; parameters: dose 25 mg/kg; procedure, shortened: as §1
[42] = test system: Mus musculus; assay: Antiinflammatory activity against carrageenan-induced paw edema in Swiss albino mouse assessed as swelling thickness at 25 mg/kg, po after 270 mins; format: functional; procedure, shortened: as §2
[43] = test system: Mus musculus; assay: Inhibition of p-benzoquinone-induced writhing in Swiss albino mouse at 50 mg/kg, po relative to control; format: functional; procedure, shortened: as §3

CCSc1nc(-c2ccccc2Cl)n[nH]1
Activity [1]: Active | Activity [2]: 50.7 10^-2mm | inhibition in vivo at 25 mg/kg [3]: 5.6% | Activity [4]: 41.3 | Activity [5]: Active | Activity [6]: 54.8 10^-2mm | inhibition in vivo at 100 mg/kg [7]: 30.9% | Activity [8]: 37.8 | inhibition in vivo at 25 mg/kg [9]: 7.7% | inhibition in vivo at 25 mg/kg [10]: 4.3% | Activity [11]: 55.8 10^-2mm | Activity [12]: 35.2 | Activity [13]: 46.8 10^-2mm | Activity [14]: 67.9 10^-2mm | inhibition in vivo at 50 mg/kg [15]: 29.6% | inhibition in vivo at 25 mg/kg [16]: 7.3% | inhibition in vivo at 100 mg/kg [17]: 25.6% | inhibition in vivo at 100 mg/kg [18]: 26.6% | inhibition in vivo at 200 mg/kg [19]: 19.6% | Activity [20]: Non-toxic | Activity [21]: 49.3 10^-2mm | Activity [22]: 42.8 10^-2mm | inhibition in vivo at 25 mg/kg [23]: 6.6% | inhibition in vivo at 50 mg/kg [24]: 27.9% | Activity [25]: 45.2 10^-2mm | Activity [26]: Non-toxic | Activity [27]: 68.9 10^-2mm | Activity [28]: Non-toxic | Activity [29]: 48.5 | inhibition in vivo at 100 mg/kg [30]: 28.2% | inhibition in vivo at 50 mg/kg [31]: 27.8% | Activity [32]: 75.9 10^-2mm | Activity [33]: Non-toxic | Activity [34]: 47.5 10^-2mm | Activity [35]: 42.2 10^-2mm | Activity [36]: 37.8 10^-2mm | Activity [37]: 33.2 10^-2mm | inhibition in vivo at 100 mg/kg [38]: 25.9% | Activity [39]: 61.2 10^-2mm | inhibition in vivo at 50 mg/kg [40]: 15% | Activity [41]: Active | Activity [42]: 60.5 10^-2mm | inhibition in vivo at 50 mg/kg [43]: 26.4%
